We go through five compounds from ChEMBL document CHEMBL5316281, “Trojan Horse Siderophore Conjugates Induce Pseudomonas aeruginosa Suicide and Qualify the TonB Protein as a Novel Antibiotic Target” (2023).

Assay [1] has as its system Pseudomonas aeruginosa. The experiment in a line: Antimicrobial activity against Pseudomonas aeruginosa harboring deltapvdF-deltapchA mutant assessed as inhibition of bacterial growth by measuring minimal inhibitory concentration incubated for 24 hrs in presence of iron-depleted CAA medium. The class given is functional.
For assay [2], the system named is Pseudomonas aeruginosa. Put plainly: Antimicrobial activity against Pseudomonas aeruginosa harboring deltapvdF-deltapchA mutant assessed as inhibition of bacterial growth by measuring minimal inhibitory concentration incubated for 48 hrs in presence of iron-depleted CAA medium. It is filed as functional.
For assay [3], the system named is Pseudomonas aeruginosa. Put plainly: Antimicrobial activity against Pseudomonas aeruginosa PAO1 assessed as inhibition of bacterial growth in presence of iron-depleted CAA medium. It is filed as functional, organism-based.
The test system of assay [4] is Pseudomonas aeruginosa. Put plainly: Antimicrobial activity against Pseudomonas aeruginosa harboring deltapvdF-deltapchA mutant assessed as decrease in fptA transcription level at 10 uM incubated for 8 hrs in presence of iron-depleted CAA medium by qRT-PCR analysis. It is filed as functional, organism-based. The gist of the method: (§1)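 Cells grown in CAA medium for 8 h at 30 °C with vigorous shaking, with or without 10 μM compound; 2.5 x 10⁸ cells stabilized in two volumes RNAprotect; RNA processed per earlier protocol; RT-qPCR with primer efficiencies from serially diluted genomic DNA; double ΔCT analysis.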
A general note: Real-time PCR tracks product formation cycle by cycle.

Assay [5] has as its system Pseudomonas aeruginosa. The experiment in a line: Antimicrobial activity against Pseudomonas aeruginosa harboring deltapvdF-deltapchA mutant assessed as effect on pirA transcription level at 10 uM incubated for 8 hrs in presence of iron-depleted CAA medium by qRT-PCR analysis. The class given is functional, organism-based. The method, boiled down: as §1
Assay [6] relates to Pseudomonas aeruginosa. The experiment in a line: Antimicrobial activity against Pseudomonas aeruginosa harboring deltapvdF-deltapchA mutant assessed as increase in pfeA transcription level at 10 uM incubated for 8 hrs in presence of iron-depleted CAA medium by qRT-PCR analysis. The class given is functional, organism-based. The gist of the method:
as §1

Assay [7] concerns Pseudomonas aeruginosa. The experiment in a line: Antimicrobial activity against Pseudomonas aeruginosa harboring deltapvdF-deltapchA mutant with PirA deletion assessed as reduction of bacterial growth at 10 uM by growth kinetic assay. The class given is functional, organism-based. The method, boiled down:
(§2)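 Overnight LB culture washed, regrown in CAA at 30 °C, washed, resuspended in CAA at OD600 0.02; fresh sterile-filtered aqueous compound added to 10 µM final; OD600 read in plate reader for 48 h at 30 °C with regular agitation.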

In assay [8] the test system is Pseudomonas aeruginosa. Put plainly: Antimicrobial activity against Pseudomonas aeruginosa harboring deltapvdF-deltapchA mutant with PfeA deletion assessed as reduction of bacterial growth at 10 uM by growth kinetic assay. It is filed as functional, organism-based. The gist of the method: as §2
The test system of assay [9] is Pseudomonas aeruginosa. Put plainly: Antimicrobial activity against Pseudomonas aeruginosa harboring deltapvdF-deltapchA mutant with PirA-PfeA dual deletion assessed as reduction of bacterial growth at 10 uM by growth kinetic assay. The class given is functional, organism-based. The gist of the method:
as §2

For assay [10], the system named is Pseudomonas aeruginosa. The experiment in a line: Antimicrobial activity against Pseudomonas aeruginosa PAO1 assessed as fold increase in pfeA transcription level at 10 uM incubated for 8 hrs in presence of iron-depleted CAA medium by qRT-PCR analysis. The class given is functional. The method, boiled down:
as §1

Activity calls are given as the source filed them. The calls are words filed in the database; no cut-off is given here. Where a SMILES comes first, the peptide text is derived from it. The star is where a group is joined. X1 = O=C(COCC(=O)*)NCCOCCOCCOCCOCCOCCOCCOCCOCCn1cc(CCCC(=O)Nc2c(CNC(=O)c3cccc(O)c3O)cc(CNC(=O)c3cccc(O)c3O)cc2CNC(=O)c2cccc(O)c2O)nn1

The term MIC denotes the least concentration at which growth counts as inhibited. With `CC[C@H](C)[C@H](NC(=O)[C@H](CCSC)NC(=O)[C@@H](NC(=O)[C@H](C)NC(=O)CNC(=O)[C@H](CC(C)C)NC(=O)[C@H](CC(=O)O)NC(=O)[C@@H](NC(=O)[C@H](CO)NC(=O)[C@H](CO)NC(=O)[C@H](CC(=O)O)NC(=O)COCC(=O)NCCOCCOCCOCCOCCOCCOCCOCCOCCn1cc(CCCC(=O)Nc2c(CNC(=O)c3cccc(O)c3O)cc(CNC(=O)c3cccc(O)c3O)cc2CNC(=O)c2cccc(O)c2O)nn1)C(C)C)[C@@H](C)O)C(=O)N[C@H](C(=O)N[C@@H](CO)C(=O)N[C@@H](CC(N)=O)C(=O)N[C@@H](CCC(N)=O)C(=O)N[C@@H](CC(C)C)C(=O)NCC(=O)N[C@H](C(=O)N[C@H](C(=O)N[C@@H](CCCCN)C(N)=O)[C@@H](C)CC)[C@@H](C)O)[C@@H](C)O` (X1-DSSVDLGATMITSNQLGTIK-NH2), the MIC in the assay with Pseudomonas aeruginosa [1] and with Pseudomonas aeruginosa [2] was more than 64 µM throughout. The result in the assay on Pseudomonas aeruginosa [3], in the assay with Pseudomonas aeruginosa [5] and with Pseudomonas aeruginosa [7] was inactive. For the same compound, the outcome in the assay with Pseudomonas aeruginosa [4], in the assay with Pseudomonas aeruginosa [6], with Pseudomonas aeruginosa [8] and with Pseudomonas aeruginosa [9] was Active.

For the compound `C#CCNC(=O)CN1CCN(CC(=O)NCCNC(=O)c2cccc(O)c2O)CCN(CC(=O)NCCNC(=O)c2cccc(O)c2O)CCN(CC(=O)NCCNC(=O)c2cccc(O)c2O)CC1`, the MIC in the assay with Pseudomonas aeruginosa [1] and in the assay on Pseudomonas aeruginosa [2] was 64 µM each time. Besides, the result with Pseudomonas aeruginosa [3], in the assay on Pseudomonas aeruginosa [5] and in the assay with Pseudomonas aeruginosa [8] was inactive. The “fold change (FC)” value in the assay on Pseudomonas aeruginosa [10] turned out to be 2. For the same compound, the result in the assay on Pseudomonas aeruginosa [4] and in the assay on Pseudomonas aeruginosa [7] was Active.

H-VIELGEQTVVATAQEETKQK-NH2: the result in the assay with Pseudomonas aeruginosa [3], in the assay with Pseudomonas aeruginosa [5], in the assay on Pseudomonas aeruginosa [6], with Pseudomonas aeruginosa [7], in the assay with Pseudomonas aeruginosa [8] and with Pseudomonas aeruginosa [9] was inactive. Moreover, the outcome with Pseudomonas aeruginosa [4] was Active.

Regarding H-DSSVDLGATMITSNQLGTIK-NH2, the result in the assay on Pseudomonas aeruginosa [3], with Pseudomonas aeruginosa [5], in the assay with Pseudomonas aeruginosa [6], in the assay on Pseudomonas aeruginosa [7], in the assay on Pseudomonas aeruginosa [8] and with Pseudomonas aeruginosa [9] was inactive. Moreover, the outcome in the assay on Pseudomonas aeruginosa [4] was Active.

Turning to `CC[C@H](C)[C@H](NC(=O)[C@H](CCSC)NC(=O)[C@@H](NC(=O)[C@H](C)NC(=O)CNC(=O)[C@H](CC(C)C)NC(=O)[C@H](CC(=O)O)NC(=O)[C@@H](NC(=O)[C@H](CO)NC(=O)[C@H](CO)NC(=O)[C@@H](N)CC(=O)O)C(C)C)[C@@H](C)O)C(=O)N[C@H](C(=O)N[C@@H](CO)C(=O)N[C@@H](CC(N)=O)C(=O)N[C@@H](CCC(N)=O)C(=O)N[C@@H](CC(C)C)C(=O)NCC(=O)N[C@H](C(=O)N[C@H](C(=O)N[C@@H](CCCCNC(=O)COCC(=O)NCCOCCOCCOCCOCCOCCOCCOCCOCCn1cc(CCCC(=O)Nc2c(CNC(=O)c3cccc(O)c3O)cc(CNC(=O)c3cccc(O)c3O)cc2CNC(=O)c2cccc(O)c2O)nn1)C(N)=O)[C@@H](C)CC)[C@@H](C)O)[C@@H](C)O` (H-DSSVDLGATMITSNQLGTIK(X1)-NH2), the MIC in the assay on Pseudomonas aeruginosa [1] and in the assay with Pseudomonas aeruginosa [2] was more than 64 µM throughout. Moreover, the outcome in the assay on Pseudomonas aeruginosa [3], in the assay on Pseudomonas aeruginosa [5] and with Pseudomonas aeruginosa [7] was inactive. Besides, the outcome in the assay on Pseudomonas aeruginosa [4], in the assay with Pseudomonas aeruginosa [6], with Pseudomonas aeruginosa [8] and in the assay with Pseudomonas aeruginosa [9] was Active.
